Consider eleven molecules from ChEMBL document CHEMBL1138570, “2-Acylhydrazino-5-arylpyrrole derivatives: synthesis and antifungal activity evaluation” (Eur J Med Chem, 2009).

≈ marks a conversion by molar mass, not a printed value.

Format in all cases: functional
The test system of assay [1] is Candida albicans. Description: Antimicrobial activity against Candida albicans ATCC 10231 by broth microdilution method. The method in brief: (§1)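 MIC by NCCLS broth microdilution. Medium was RPMI 1640 with L-glutamine, buffered with 0.165 M MOPS at pH 7.0. Twofold drug dilutions ran 0.008–200 mg/L. Inoculum was set spectrophotometrically to 10⁶ CFU/mL, then diluted in medium to 2 ×10⁴ cells/mL. Plates were incubated overnight at 35 °C in humid air, agitated, and read visually and at 450 nm.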

Assay [2] has as its system Nakaseomyces glabratus. The assay can be described thus: Antimicrobial activity against Candida glabrata by broth microdilution method. The essentials: as §1
Assay [3] concerns Candida parapsilosis. The assay can be described thus: Antimicrobial activity against Candida parapsilosis by broth microdilution method. The conditions noted are these: Lodderomyces parapsilosis. The method in brief:
as §1

Assay [4] concerns Pichia kudriavzevii. The assay can be described thus: Antimicrobial activity against Candida krusei by broth microdilution method. The essentials:
as §1

Assay [5] concerns Candida albicans. Description: Antimicrobial activity against Candida albicans ATCC 10231 after 72 hrs by broth microdilution method. The following applies: ATCC 10231, 72 h. The essentials:
(§2)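 MFC: after MIC reading, a sample from each well was plated on Sabouraud dextrose agar and incubated 72 h at 35 °C. MFC was taken as the minimum concentration killing >99% of the original inoculum. The MIC step was NCCLS broth microdilution in MOPS-buffered RPMI 1640 (pH 7.0), with 2 ×10⁴ cells/mL, overnight at 35 °C.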

Assay [6] deals with Nakaseomyces glabratus. The assay can be described thus: Antimicrobial activity against Candida glabrata after 72 hrs by broth microdilution method. The method in brief: as §2
For assay [7], the system named is Candida parapsilosis. Description: Antimicrobial activity against Candida parapsilosis after 72 hrs by broth microdilution method. The conditions noted are these: Lodderomyces parapsilosis. The essentials:
as §2

For assay [8], the system named is Pichia kudriavzevii. The assay can be described thus: Antimicrobial activity against Candida krusei after 72 hrs by broth microdilution method. The essentials: as §2

On to `CCC(=O)NNc1[nH]c(-c2ccc(OC)cc2)cc1C(=O)OC`, for which the MIC with Candida albicans [1] amounted to 3.12 µg/mL (≈ 9.83 µM); against Nakaseomyces glabratus [2], 6.25 µg/mL (≈ 19.7 µM); in the assay on Candida parapsilosis [3], 3.12 µg/mL (≈ 9.83 µM); against Pichia kudriavzevii [4], 6.25 µg/mL (≈ 19.7 µM). Further, the MFC in the assay with Candida albicans [5] worked out at 3.12 µg/mL (≈ 9.83 µM); in the assay on Nakaseomyces glabratus [6], 12.5 µg/mL (≈ 39.4 µM); in the assay with Candida parapsilosis [7], 12.5 µg/mL (≈ 39.4 µM); against Pichia kudriavzevii [8], 6.25 µg/mL (≈ 19.7 µM).

With `CCOC(=O)NNc1[nH]c(-c2ccccc2)cc1C(=O)OC`, the minimal inhibitory concentration (MIC) turned out to be 3.12 µg/mL (≈ 10.3 µM) in the assay on Candida albicans [1], 3.12 µg/mL (≈ 10.3 µM) with Nakaseomyces glabratus [2], 3.12 µg/mL (≈ 10.3 µM) against Candida parapsilosis [3] and 6.25 µg/mL (≈ 20.6 µM) against Pichia kudriavzevii [4]. Moreover, the MFC against Candida albicans [5] turned out to be 6.25 µg/mL (≈ 20.6 µM); in the assay with Nakaseomyces glabratus [6], 12.5 µg/mL (≈ 41.2 µM); with Candida parapsilosis [7], 12.5 µg/mL (≈ 41.2 µM); in the assay on Pichia kudriavzevii [8], 25 µg/mL (≈ 82.4 µM).

For the molecule `CCOC(=O)NNc1[nH]c(-c2ccc(OC)cc2)cc1C(=O)OC`, the minimal inhibitory concentration (MIC) amounted to 3.12 µg/mL (≈ 9.36 µM) in the assay on Candida albicans [1], 12.5 µg/mL (≈ 37.5 µM) against Nakaseomyces glabratus [2], 25 µg/mL (≈ 75 µM) with Candida parapsilosis [3] and 50 µg/mL (≈ 150 µM) with Pichia kudriavzevii [4]. Besides, the MFC is 6.25 µg/mL (≈ 18.7 µM) in the assay on Candida albicans [5], 50 µg/mL (≈ 150 µM) against Nakaseomyces glabratus [6], greater than 100 µg/mL against Candida parapsilosis [7] and greater than 100 µg/mL with Pichia kudriavzevii [8].

Take `COCCC(=O)NNc1[nH]c(-c2ccccc2)cc1C(=O)OC`: the minimum inhibitory concentration (MIC) amounted to 6.25 µg/mL (≈ 19.7 µM) in the assay on Candida albicans [1], 6.25 µg/mL (≈ 19.7 µM) against Nakaseomyces glabratus [2], 12.5 µg/mL (≈ 39.4 µM) against Candida parapsilosis [3] and 12.5 µg/mL (≈ 39.4 µM) against Pichia kudriavzevii [4]. Further, the minimum fungicidal concentration (MFC) against Candida albicans [5] amounted to 12.5 µg/mL (≈ 39.4 µM); against Nakaseomyces glabratus [6], 25 µg/mL (≈ 78.8 µM); with Candida parapsilosis [7] it was 100 µg/mL (≈ 315 µM); in the assay with Pichia kudriavzevii [8], 25 µg/mL (≈ 78.8 µM).

Turning to `COCCC(=O)NNc1[nH]c(-c2ccccc2)cc1C#N`, the minimal inhibitory concentration (MIC) is 6.25 µg/mL (≈ 22 µM) with Candida albicans [1], 3.25 µg/mL (≈ 11.4 µM) against Nakaseomyces glabratus [2], 6.25 µg/mL (≈ 22 µM) against Candida parapsilosis [3] and 6.25 µg/mL (≈ 22 µM) against Pichia kudriavzevii [4]. Further, the MFC was found to be 6.25 µg/mL (≈ 22 µM) with Candida albicans [5], 12.5 µg/mL (≈ 44 µM) against Nakaseomyces glabratus [6], 25 µg/mL (≈ 87.9 µM) against Candida parapsilosis [7] and 12.5 µg/mL (≈ 44 µM) with Pichia kudriavzevii [8].

For the molecule `COC(=O)c1cc(-c2ccccc2)[nH]c1NNC(C)=O`, the MIC was found to be 3.12 µg/mL (≈ 11.4 µM) against Candida albicans [1], 6.25 µg/mL (≈ 22.9 µM) against Nakaseomyces glabratus [2], 6.25 µg/mL (≈ 22.9 µM) in the assay on Candida parapsilosis [3] and 12.5 µg/mL (≈ 45.7 µM) with Pichia kudriavzevii [4]. Also, the minimum fungicidal concentration (MFC) against Candida albicans [5] was found to be 6.25 µg/mL (≈ 22.9 µM); against Nakaseomyces glabratus [6], 25 µg/mL (≈ 91.5 µM); in the assay with Candida parapsilosis [7], 25 µg/mL (≈ 91.5 µM); in the assay on Pichia kudriavzevii [8] it was 12.5 µg/mL (≈ 45.7 µM).

For `COCC(=O)NNc1[nH]c(-c2ccccc2)cc1C#N`, the MIC with Candida albicans [1] came out at 6.25 µg/mL (≈ 23.1 µM); in the assay on Nakaseomyces glabratus [2], 25 µg/mL (≈ 92.5 µM); in the assay on Candida parapsilosis [3] it was 6.25 µg/mL (≈ 23.1 µM); against Pichia kudriavzevii [4], 6.25 µg/mL (≈ 23.1 µM). Moreover, the MFC came out at 6.25 µg/mL (≈ 23.1 µM) in the assay with Candida albicans [5], 50 µg/mL (≈ 185 µM) in the assay on Nakaseomyces glabratus [6], 6.25 µg/mL (≈ 23.1 µM) in the assay on Candida parapsilosis [7] and 25 µg/mL (≈ 92.5 µM) in the assay with Pichia kudriavzevii [8].

For the molecule `COCC(=O)NNc1[nH]c(-c2ccc(OC)cc2)cc1C#N`, the MIC was 6.25 µg/mL (≈ 20.8 µM) in the assay on Candida albicans [1], 25 µg/mL (≈ 83.2 µM) against Nakaseomyces glabratus [2], 6.25 µg/mL (≈ 20.8 µM) with Candida parapsilosis [3] and 6.25 µg/mL (≈ 20.8 µM) with Pichia kudriavzevii [4]. The MFC came out at 6.25 µg/mL (≈ 20.8 µM) against Candida albicans [5], 50 µg/mL (≈ 166 µM) in the assay on Nakaseomyces glabratus [6], 12.5 µg/mL (≈ 41.6 µM) against Candida parapsilosis [7] and 12.5 µg/mL (≈ 41.6 µM) with Pichia kudriavzevii [8].

For the molecule `CCC(=O)NNc1[nH]c(-c2ccccc2)cc1C(=O)OC`, the MIC with Candida albicans [1] turned out to be 3.12 µg/mL (≈ 10.9 µM); against Nakaseomyces glabratus [2], 6.25 µg/mL (≈ 21.8 µM); in the assay on Candida parapsilosis [3] it was 6.25 µg/mL (≈ 21.8 µM); against Pichia kudriavzevii [4], 12.5 µg/mL (≈ 43.5 µM). The minimum fungicidal concentration (MFC) stood at 6.25 µg/mL (≈ 21.8 µM) against Candida albicans [5], 25 µg/mL (≈ 87 µM) against Nakaseomyces glabratus [6], 12.5 µg/mL (≈ 43.5 µM) with Candida parapsilosis [7] and 25 µg/mL (≈ 87 µM) with Pichia kudriavzevii [8].

As to `COCCC(=O)NNc1[nH]c(-c2ccc(OC)cc2)cc1C#N`, the minimal inhibitory concentration (MIC) with Candida albicans [1] is 3.12 µg/mL (≈ 9.93 µM); against Nakaseomyces glabratus [2] it was 6.25 µg/mL (≈ 19.9 µM); against Candida parapsilosis [3], 6.25 µg/mL (≈ 19.9 µM); against Pichia kudriavzevii [4] it was 3.12 µg/mL (≈ 9.93 µM). Moreover, the minimum fungicidal concentration (MFC) is 6.25 µg/mL (≈ 19.9 µM) in the assay on Candida albicans [5], 12.5 µg/mL (≈ 39.8 µM) against Nakaseomyces glabratus [6], 12.5 µg/mL (≈ 39.8 µM) with Candida parapsilosis [7] and 6.25 µg/mL (≈ 19.9 µM) in the assay on Pichia kudriavzevii [8].

As for `CCOC(=O)NNc1[nH]c(-c2ccccc2)cc1C#N`, the minimal inhibitory concentration (MIC) with Candida albicans [1] was 3.12 µg/mL (≈ 11.5 µM); in the assay on Nakaseomyces glabratus [2] it was 3.12 µg/mL (≈ 11.5 µM); in the assay on Candida parapsilosis [3] it was 6.25 µg/mL (≈ 23.1 µM); against Pichia kudriavzevii [4], 3.12 µg/mL (≈ 11.5 µM). Further, the MFC is 3.12 µg/mL (≈ 11.5 µM) against Candida albicans [5], 6.25 µg/mL (≈ 23.1 µM) against Nakaseomyces glabratus [6], 12.5 µg/mL (≈ 46.2 µM) in the assay on Candida parapsilosis [7] and 6.25 µg/mL (≈ 23.1 µM) in the assay with Pichia kudriavzevii [8].
